In brackets after ≈: the same amount, converted by molar mass.
Assays:
[1] = system: Mycobacterium tuberculosis; assay: Antitubercular activity against Mycobacterium tuberculosis H37Rv incubated for 5 days by microplate alamar blue assay; format: functional; settings: 120 h
Summary of the method: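 M. tuberculosis H37Rv grown with compound in microplate Alamar Blue assay; plates sealed and incubated at 37 °C for five days. A 1:1 mix of Alamar Blue reagent and 10% Tween 80 was then added, followed by another 24 h. Blue was scored as no growth and pink as growth. MIC was the lowest concentration preventing blue-to-pink change.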

HEK293 = assay: Cytotoxicity against HEK293 cells assessed as cell viability incubated for 48 hrs by MTT assay; format: cell-based; settings: Homo sapiens, HEK293, 48 h
Summary of the method: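 HEK293 cells seeded in 96-well plates and held overnight at 37 °C, 5% CO2, 95% humidity. Cells were treated with 500, 250, 125, 62.5, 31.25 and 15.625 (units not given) for 48 h, washed twice with phosphate buffer, then given MTT (5 mg/mL stock) for 4 h at 37 °C. Formazan was dissolved in DMSO and absorbance read at 570 nm.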

[2] = Chemical stability of compound in DMF at 5 x 10^-5 M incubated for 24 hrs by spectrometric analysis; format: physicochemical; settings: 50 µM
Summary of the method: (§1)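 Compound stock prepared in DMF, then diluted with DMF or with buffers of pH 6–8 to 5 × 10⁻⁵ M. Samples were kept at room temperature. UV absorption and fluorescence emission spectra were recorded and their patterns compared over 24 h and 72 h.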

[3] = Chemical stability of compound in pH 6 to 8 buffer at 5 x 10^-5 M incubated for 24 hrs by spectrometric analysis; format: physicochemical; settings: pH 6, 24 h, 50 µM; summary of the method: as §1
[4] = Chemical stability of compound in DMF at 5 x 10^-5 M incubated for 72 hrs by spectrometric analysis; format: physicochemical; settings: 50 µM; summary of the method: as §1
[5] = Chemical stability of compound in pH 6 to 8 buffer at 5 x 10^-5 M incubated for 72 hrs by spectrometric analysis; format: physicochemical; settings: pH 6, 72 h, 50 µM; summary of the method: as §1

Row | SMILES | MIC [1] | IC50 (HEK293) | Stability [2] | Stability [3] | Stability [4] | Stability [5]
1 | Cc1cccc2c(Cn3cc(Cn4c(C)cc(=O)n(Cc5cn(Cc6cc(=O)[nH]c7c(C)cccc67)nn5)c4=O)nn3)cc(=O)[nH]c12 | 79.3 µM (≈ 50 µg/mL) | 1.15 mM |  |  |  | 
2 | Cc1cccc2c(Cn3cc(Cn4c(=O)n(Cc5cn(Cc6cc(=O)[nH]c7c(C)cccc67)nn5)c5ccccc54)nn3)cc(=O)[nH]c12 | 2.5 µM (≈ 1.6 µg/mL) | 4.34 mM | Stable | Stable | Unstable | Unstable
3 | Cc1cc(C)c2c(Cn3cc(Cn4cnc5c4c(=O)n(C)c(=O)n5C)nn3)cc(=O)oc2c1 | 111 µM (≈ 49.7 µg/mL) |  |  |  |  | 
4 | O=c1cc(Cn2cc(Cn3c(=O)n(Cc4cn(Cc5cc(=O)[nH]c6cc(Cl)ccc56)nn4)c4ccccc43)nn2)c2ccc(Cl)cc2[nH]1 | 2.35 µM (≈ 1.6 µg/mL) | 4.57 mM | Stable | Stable | Unstable | Unstable
5 | O=c1cc(Cn2cc(Cn3c(=O)n(Cc4cn(Cc5cc(=O)oc6ccc7ccccc7c56)nn4)c4ccccc43)nn2)c2c(ccc3ccccc32)o1 | 8.76 µM (≈ 6.24 µg/mL) | 1.13 mM | Stable | Stable | Unstable | Unstable
6 | Cc1cccc2c(Cn3cc(Cn4cnc5c4c(=O)n(C)c(=O)n5C)nn3)cc(=O)[nH]c12 | 116 µM (≈ 50 µg/mL) | 5.04 mM |  |  |  | 
7 | O=c1cc(Cn2cc(Cn3c(=O)n(Cc4cn(Cc5cc(=O)oc6c5ccc5ccccc56)nn4)c4ccccc43)nn2)c2ccc3ccccc3c2o1 | 2.34 µM (≈ 1.67 µg/mL) | 3.13 mM | Stable | Stable | Unstable | Unstable
8 | COc1ccc2oc(=O)cc(Cn3cc(Cn4c(=O)n(Cc5cn(Cc6cc(=O)oc7ccc(OC)cc67)nn5)c5ccccc54)nn3)c2c1 | 4.64 µM (≈ 3.12 µg/mL) | 4.12 mM | Stable | Stable | Unstable | Unstable
9 | CC(C)c1ccc2oc(=O)cc(Cn3cc(Cn4c(=O)n(Cc5cn(Cc6cc(=O)oc7ccc(C(C)C)cc67)nn5)c5ccccc54)nn3)c2c1 | 2.49 µM (≈ 1.73 µg/mL) | 3.2 mM | Stable | Stable | Unstable | Unstable
10 | Cc1ccc2oc(=O)cc(Cn3cc(Cn4c(C)cc(=O)n(Cc5cn(Cc6cc(=O)oc7ccc(C)cc67)nn5)c4=O)nn3)c2c1 | 79.1 µM (≈ 50 µg/mL) | 1.28 mM |  |  |  | 
11 | Cc1cc(C)c2c(Cn3cc(Cn4c(=O)n(Cc5cn(Cc6cc(=O)oc7cc(C)cc(C)c67)nn5)c5ccccc54)nn3)cc(=O)oc2c1 | 2.39 µM (≈ 1.6 µg/mL) | 0.943 mM | Stable | Stable | Unstable | Unstable
12 | O=c1cc(Cn2cc(Cn3c(=O)n(Cc4cn(Cc5cc(=O)[nH]c6ccc(Cl)cc56)nn4)c4ccccc43)nn2)c2cc(Cl)ccc2[nH]1 | 2.35 µM (≈ 1.6 µg/mL) | 12.3 mM | Stable | Stable | Unstable | Unstable
13 | Cc1cc(C)c2c(Cn3cc(Cn4c(C)cc(=O)n(Cc5cn(Cc6cc(=O)oc7cc(C)cc(C)c67)nn5)c4=O)nn3)cc(=O)oc2c1 | 75.7 µM (≈ 50 µg/mL) |  |  |  |  | 
14 | COc1ccc2oc(=O)cc(Cn3cc(Cn4cnc5c4c(=O)n(C)c(=O)n5C)nn3)c2c1 | 55.6 µM (≈ 25 µg/mL) | 1.38 mM |  |  |  | 
15 | Cc1ccc2c(Cn3cc(Cn4c(C)cc(=O)n(Cc5cn(Cc6cc(=O)oc7cc(C)ccc67)nn5)c4=O)nn3)cc(=O)oc2c1 | 79.1 µM (≈ 50 µg/mL) |  |  |  |  | 
16 | Cc1ccc2c(Cn3cc(Cn4c(=O)n(Cc5cn(Cc6cc(=O)oc7c(C)c(C)ccc67)nn5)c5ccccc54)nn3)cc(=O)oc2c1C | 2.39 µM (≈ 1.6 µg/mL) | 3.43 mM | Stable | Stable | Unstable | Unstable
17 | Cc1ccc2oc(=O)cc(Cn3cc(Cn4cnc5c4c(=O)n(C)c(=O)n5C)nn3)c2c1 | 115 µM (≈ 50 µg/mL) | 1.11 mM |  |  |  | 
18 | O=c1cc(Cn2cc(Cn3c(=O)n(Cc4cn(Cc5cc(=O)oc6ccc(Cl)cc56)nn4)c4ccccc43)nn2)c2cc(Cl)ccc2o1 | 18.3 µM (≈ 12.5 µg/mL) |  | Stable | Stable | Unstable | Unstable
19 | O=c1cc(Cn2cc(Cn3c(=O)n(Cc4cn(Cc5cc(=O)[nH]c6ccccc56)nn4)c4ccccc43)nn2)c2ccccc2[nH]1 | 10.2 µM (≈ 6.25 µg/mL) |  | Stable | Stable | Unstable | Unstable
20 | COc1ccc2oc(=O)cc(Cn3cc(Cn4c(C)cc(=O)n(Cc5cn(Cc6cc(=O)oc7ccc(OC)cc67)nn5)c4=O)nn3)c2c1 | 75.2 µM (≈ 50 µg/mL) | 1.52 mM |  |  |  | 
21 | Cc1ccc2oc(=O)cc(Cn3cc(Cn4c(=O)n(Cc5cn(Cc6cc(=O)oc7ccc(C)cc67)nn5)c5ccccc54)nn3)c2c1 | 2.49 µM (≈ 1.6 µg/mL) | 3.58 mM | Stable | Stable | Unstable | Unstable
22 | Cc1ccc2c(Cn3cc(Cn4c(=O)n(Cc5cn(Cc6cc(=O)oc7cc(C)ccc67)nn5)c5ccccc54)nn3)cc(=O)oc2c1 | 2.49 µM (≈ 1.6 µg/mL) | 3.52 mM | Stable | Stable | Unstable | Unstable
23 | COc1ccc2c(Cn3cc(Cn4c(=O)n(Cc5cn(Cc6cc(=O)oc7cc(OC)ccc67)nn5)c5ccccc54)nn3)cc(=O)oc2c1 | 2.37 µM (≈ 1.59 µg/mL) | 4.62 mM | Stable | Stable | Unstable | Unstable
24 | O=C(O)c1cn(C2CC2)c2cc(N3CCNCC3)c(F)cc2c1=O [CIPROFLOXACIN] | 9.43 µM (≈ 3.12 µg/mL) |  |  |  |  | 
25 | NC(=O)c1cnccn1 [PYRAZINAMIDE] | 25.4 µM (≈ 3.12 µg/mL) |  |  |  |  | 
26 | CN[C@@H]1[C@H](O[C@H]2[C@H](O[C@H]3[C@H](O)[C@@H](O)[C@H](N=C(N)N)[C@@H](O)[C@@H]3N=C(N)N)O[C@@H](C)[C@]2(O)C=O)O[C@@H](CO)[C@H](O)[C@H]1O [STREPTOMYCIN] | 10.7 µM (≈ 6.25 µg/mL) |  |  |  |  | 

— ChEMBL document CHEMBL4396954, “A click chemistry approach for the synthesis of cyclic ureido tethered coumarinyl and 1-aza coumarinyl 1,2,3-triazoles as inhibitors of Mycobacterium tuberculosis H37Rv and their in silico studies” (Bioorg Med Chem, 2019)
